This note sets out measurements from ChEMBL document CHEMBL1131030, “Synthesis and evaluation of a series of novel 2-[(4-chlorophenoxy)methyl]benzimidazoles as selective neuropeptide Y Y1 receptor antagonists” (J Med Chem, 1998).

SMILES strings stand for the structures.

Test [1] addresses T1, Neuropeptide Y receptor type 1 (Homo sapiens, UniProt P25929).
T1 sequence (P25929 whole entry): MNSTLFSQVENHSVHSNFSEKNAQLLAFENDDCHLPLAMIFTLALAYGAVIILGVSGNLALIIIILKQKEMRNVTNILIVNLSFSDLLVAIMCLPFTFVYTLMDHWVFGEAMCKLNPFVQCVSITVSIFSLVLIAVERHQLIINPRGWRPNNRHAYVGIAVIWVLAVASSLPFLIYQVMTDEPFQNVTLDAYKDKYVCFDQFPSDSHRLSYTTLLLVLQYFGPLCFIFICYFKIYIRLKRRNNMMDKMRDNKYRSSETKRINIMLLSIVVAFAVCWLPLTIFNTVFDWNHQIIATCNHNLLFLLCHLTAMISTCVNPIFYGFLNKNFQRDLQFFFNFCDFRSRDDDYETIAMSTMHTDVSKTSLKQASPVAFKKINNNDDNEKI
The test can be described thus: In vitro binding affinity towards human neuropeptide Y receptor type 1, determined by measuring its ability to displace [125]peptide YY.

For test [2], the system named is SK-N-MC. The experiment in a line: In vitro functional activity determined by its ability to antagonize 1 nM NPYs inhibition of forskolin -stimulated cyclic AMP accumulation in SK-N-MC cells. The class given is cell-based, Homo sapiens. In a few lines: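 SK-N-MC cells were stimulated with forskolin. NPY (1 nM) and antagonist were added at the same time and incubated for only 15 min, to avoid receptor desensitization. Read-out was reversal of the NPY-induced inhibition of cAMP accumulation.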

The term Ki denotes a measure of affinity in units of concentration, obtained from inhibition or displacement. `Cc1ccc2c(c1)nc(COc1ccc(Cl)cc1)n2CCCC1CCCNC1.Cc1ccc2nc(COc3ccc(Cl)cc3)n(CCCC3CCCNC3)c2c1` (configuration not stated) came in with a Ki in test [1] of 1290 nM.

Regarding `Clc1ccc(OCc2nc3ccccc3n2CCCN2CCCCC2)cc1`, the Ki in test [1] was determined as 7020 nM.

Turning to `Clc1ccc(OCc2nc3c(OCCCC4CCNCC4)cccc3n2CCCC2CCCNC2)cc1` (configuration not stated), the Ki turned out to be 152 nM in test [1] and 119 nM in test [2].

For the compound `Clc1ccc(OCc2nc3c(OCCC[C@H]4CCCNC4)cccc3n2CCC[C@@H]2CCCNC2)cc1`, the Ki stood at 27 nM in test [1] and 137 nM in test [2].

`Clc1ccc(OCc2nc3c(OCCCC4CCCNC4)cccc3n2CCCC2CCCNC2)cc1` (configuration not stated): the results for the Ki in test [1] and in test [2] were 30 nM and 77 nM, respectively.

In turn, `Cc1cccc2c1nc(COc1ccc(Cl)cc1)n2CCCC1CCCNC1` (configuration not stated) registered a Ki in test [1] of 97 nM.

The compound `Cc1cccc2nc(COc3ccc(Cl)cc3)n(CCCC3CCCNC3)c12` (configuration not stated) registered a Ki in test [1] of 400 nM.

Turning to `Clc1ccc(OCc2nc3ccccc3n2CCCC2CCCCN2)cc1` (configuration not stated), in test [1], the Ki is 3230 nM.

On to `Clc1ccc(OCc2nc3c(OCCC[C@@H]4CCCNC4)cccc3n2CCC[C@@H]2CCCNC2)cc1`, for which the results for the Ki in test [1] and in test [2] were 6 nM and 87 nM, respectively.

As for `Clc1ccc(OCc2nc3ccccc3n2CCC2CCCCN2)cc1` (configuration not stated), in test [1], the Ki worked out at 7860 nM.

For `Oc1cccc2c1nc(COc1ccc(Cl)cc1)n2CCCC1CCCNC1` (configuration not stated), in test [1], the Ki is 5300 nM.

Compound `N=C(N)NCCCC(NC(=O)C(c1ccccc1)c1ccccc1)C(=O)NCc1ccc(O)cc1` (configuration not stated) returned a Ki in test [2] of 11 nM.

With `Clc1ccc(OCc2nc3c(OCCCN4CCCCC4)cccc3n2CCCC2CCCNC2)cc1` (configuration not stated), the Ki amounted to 1.7 nM in test [1] and 2.7 nM in test [2].

On to `Clc1ccc(OCc2nc3ccccc3n2CCCCC2CCCNC2)cc1` (configuration not stated), for which the affinity in test [1] corresponds to a Ki of 1210 nM.

As to `Clc1ccc(OCc2nc3ccccc3n2CCC2CCNCC2)cc1`, the Ki in test [1] came out at 940 nM.

With `Clc1ccc(OCc2nc3ccccc3n2CCCC2CCNCC2)cc1`, in test [1], the Ki turned out to be 980 nM.

For `Clc1ccc(OCc2nc3c(OCCC[C@@H]4CCCNC4)cccc3n2CCC[C@H]2CCCNC2)cc1`, the inhibitory constant (Ki) in test [1] is 17 nM; in test [2], 65 nM.

As to `Clc1ccc(OCc2nc3c(OCCC4CCNCC4)cccc3n2CCCC2CCCNC2)cc1` (configuration not stated), the Ki in test [1] was 7 nM; in test [2], 15 nM.

For the compound `Clc1ccc(OCc2nc3ccccc3n2CCCC2CCCNC2)cc1` (configuration not stated), the Ki in test [1] is 700 nM.

In the case of `Clc1ccc(OCc2nc3c(OCCC[C@H]4CCCNC4)cccc3n2CCC[C@H]2CCCNC2)cc1`, the Ki in test [1] is 41 nM; in test [2], 153 nM.

The compound `Clc1ccc(OCc2nc3c(OCCC4CCCCN4)cccc3n2CCCC2CCCNC2)cc1` (configuration not stated) yielded a Ki in test [1] of 29 nM.

`Clc1ccc(OCc2nc3ccccc3n2CCC2CCCNC2)cc1` (configuration not stated): the Ki in test [1] turned out to be 1280 nM.

`Clc1ccc(OCc2nc3ccccc3n2CCN2CCCCC2)cc1` showed a Ki in test [1] of over 100000 nM.

`Clc1ccc(OCc2nc3c(OCCC4CCCNC4)cccc3n2CCCC2CCCNC2)cc1` (configuration not stated): the Ki amounted to 18 nM in test [1] and 91 nM in test [2].

With `Clc1ccc(OCc2nc3c(OCCCC4CCCCN4)cccc3n2CCCC2CCCNC2)cc1` (configuration not stated), the Ki stood at 16 nM in test [1] and 53 nM in test [2].

`Clc1ccc(OCc2nc3c(OCCN4CCCCC4)cccc3n2CCCC2CCCNC2)cc1` (configuration not stated): the results for the Ki in test [1] and in test [2] were 43 nM and 240 nM, respectively.
